Measurements reported in ChEMBL document CHEMBL1268915, “Optimization of a series of dipeptides with a P3 threonine residue as non-covalent inhibitors of the chymotrypsin-like activity of the human 20S proteasome” (Bioorg Med Chem Lett, 2010).
The source made the active and inactive calls. The calls are words filed in the database; no cut-off is given here.

Tests used:
[1] = Cytotoxicity against human Calu6 cells assessed as cellular ATP level after 72 hrs by luminescence-based ATPlite assay; assay type: cell-based, Calu-6; conditions: read-out: LC50
Summary of the method: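 Calu6 cells, 2000 per well, incubated with compound for 72 h. Viability read as cellular ATP by luminescence (ATPlite). Values are means of at least three independent experiments.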

Homo sapiens [2] = species: Homo sapiens; experiment: Inhibition of human elastase at 100 uM
[3] = biological target: T1, Calpain-1 catalytic subunit (Homo sapiens) (UniProt P07384); experiment: Inhibition of human calpain 1 at 100 uM
T1 sequence (whole entry): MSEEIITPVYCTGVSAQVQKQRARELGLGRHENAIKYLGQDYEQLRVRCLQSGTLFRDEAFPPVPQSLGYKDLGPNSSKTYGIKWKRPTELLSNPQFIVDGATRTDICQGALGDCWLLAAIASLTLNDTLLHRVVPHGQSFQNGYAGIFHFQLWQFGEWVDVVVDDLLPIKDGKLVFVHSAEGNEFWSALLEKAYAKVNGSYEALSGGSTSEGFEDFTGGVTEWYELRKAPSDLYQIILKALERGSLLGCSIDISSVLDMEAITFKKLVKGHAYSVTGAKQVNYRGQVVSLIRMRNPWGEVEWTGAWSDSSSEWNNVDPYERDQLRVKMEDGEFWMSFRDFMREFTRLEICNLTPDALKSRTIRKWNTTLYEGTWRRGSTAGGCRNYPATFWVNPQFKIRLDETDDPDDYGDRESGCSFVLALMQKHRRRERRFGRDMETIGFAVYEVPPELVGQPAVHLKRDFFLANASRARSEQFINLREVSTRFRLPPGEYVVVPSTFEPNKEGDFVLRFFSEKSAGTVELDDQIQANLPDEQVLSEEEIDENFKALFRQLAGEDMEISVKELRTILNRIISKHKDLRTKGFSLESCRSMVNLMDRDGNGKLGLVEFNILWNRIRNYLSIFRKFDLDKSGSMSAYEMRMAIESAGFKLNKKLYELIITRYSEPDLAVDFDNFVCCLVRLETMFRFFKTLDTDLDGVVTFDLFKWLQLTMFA

[4] = Inhibition of chymotrypsin-like activity of human 20s proteasome beta-1 subunit in human erythrocyte assessed as hydrolysis of Ac-WLA-AMC fluorogenic substrate
[5] = Inhibition of chymotrypsin-like activity of human 20s proteasome beta5 subunit in human erythrocyte assessed as hydrolysis of Ac-WLA-AMC fluorogenic substrate
[6] = biological target: Plasminogen (Homo sapiens) (UniProt P00747); experiment: Inhibition of human plasmin at 100 uM
[7] = biological target: Cathepsin B (Homo sapiens) (UniProt P07858); experiment: Inhibition of human cathepsin B at 100uM
[8] = Inhibition of chymotrypsin-like activity of human 20s proteasome beta2 subunit in human erythrocyte assessed as hydrolysis of Ac-WLA-AMC fluorogenic substrate
[9] = biological target: T2, Coagulation factor XII (Homo sapiens) (UniProt P00748); experiment: Inhibition of human coagulation factor beta 12a at 100 uM
T2 sequence (whole entry): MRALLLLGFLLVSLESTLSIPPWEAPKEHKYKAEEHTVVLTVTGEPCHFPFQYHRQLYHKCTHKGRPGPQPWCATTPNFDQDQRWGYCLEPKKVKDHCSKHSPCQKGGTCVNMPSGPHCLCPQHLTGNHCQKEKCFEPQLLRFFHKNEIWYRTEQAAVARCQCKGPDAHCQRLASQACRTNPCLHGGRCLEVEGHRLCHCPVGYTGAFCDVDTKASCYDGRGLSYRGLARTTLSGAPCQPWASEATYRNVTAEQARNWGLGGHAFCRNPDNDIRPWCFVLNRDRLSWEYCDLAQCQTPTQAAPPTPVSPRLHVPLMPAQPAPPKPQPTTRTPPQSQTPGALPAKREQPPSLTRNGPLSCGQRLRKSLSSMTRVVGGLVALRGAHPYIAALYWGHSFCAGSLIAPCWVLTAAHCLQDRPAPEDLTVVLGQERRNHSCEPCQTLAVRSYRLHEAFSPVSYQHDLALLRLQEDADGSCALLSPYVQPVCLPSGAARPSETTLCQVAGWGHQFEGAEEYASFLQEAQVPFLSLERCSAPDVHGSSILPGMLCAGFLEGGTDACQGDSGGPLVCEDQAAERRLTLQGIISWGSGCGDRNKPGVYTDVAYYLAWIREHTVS

Homo sapiens [10] = species: Homo sapiens; experiment: Inhibition of human chymotrypsin at 100 uM
[11] = biological target: Prothrombin (Homo sapiens) (UniProt P00734); experiment: Inhibition of human thrombin at 100 uM
[12] = biological target: Tissue-type plasminogen activator (Homo sapiens) (UniProt P00750); experiment: Inhibition of tissue plasminogen activator at 100 uM
[13] = biological target: Procathepsin L (Homo sapiens) (UniProt P07711); experiment: Inhibition of human cathepsin L at 100uM
Trypsin (Homo sapiens) = Trypsin (Homo sapiens) (UniProt P07477+P07478+P35030); experiment: Inhibition of human trypsin at 100 uM; assay type: protein assay
[14] = (§1) Inhibition of TNF-alpha-induced NF-kappaB activation in human HEK293 cells after 3 hrs by luciferase reporter gene assay; assay type: cell-based; conditions: HEK293, 3 h
Summary of the method: (§2)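 NF-κB-luciferase reporter in HEK293 cells (10,000 per well). Cells were pre-incubated with compound for 1 h, then stimulated with 10 ng/ml TNF-α for 3 h with compound still present. IC50 and percentage inhibition were reported as means of at least three independent experiments.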

HEK293 = experiment: as §1; assay type: cell-based; set-up: concentration or dose not given beside the values; conditions: dose or concentration not given here; summary of the method: as §2

Sequence of Procathepsin L (Homo sapiens) (P07711 114-333 limits assumed): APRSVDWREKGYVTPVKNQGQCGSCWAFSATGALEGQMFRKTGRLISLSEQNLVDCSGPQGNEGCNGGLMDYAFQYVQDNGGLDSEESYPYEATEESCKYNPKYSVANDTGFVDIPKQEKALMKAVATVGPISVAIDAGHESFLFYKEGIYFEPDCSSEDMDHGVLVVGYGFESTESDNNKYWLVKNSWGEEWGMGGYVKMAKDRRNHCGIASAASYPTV
Sequence of Plasminogen (Homo sapiens) (P00747 97-580 limits assumed): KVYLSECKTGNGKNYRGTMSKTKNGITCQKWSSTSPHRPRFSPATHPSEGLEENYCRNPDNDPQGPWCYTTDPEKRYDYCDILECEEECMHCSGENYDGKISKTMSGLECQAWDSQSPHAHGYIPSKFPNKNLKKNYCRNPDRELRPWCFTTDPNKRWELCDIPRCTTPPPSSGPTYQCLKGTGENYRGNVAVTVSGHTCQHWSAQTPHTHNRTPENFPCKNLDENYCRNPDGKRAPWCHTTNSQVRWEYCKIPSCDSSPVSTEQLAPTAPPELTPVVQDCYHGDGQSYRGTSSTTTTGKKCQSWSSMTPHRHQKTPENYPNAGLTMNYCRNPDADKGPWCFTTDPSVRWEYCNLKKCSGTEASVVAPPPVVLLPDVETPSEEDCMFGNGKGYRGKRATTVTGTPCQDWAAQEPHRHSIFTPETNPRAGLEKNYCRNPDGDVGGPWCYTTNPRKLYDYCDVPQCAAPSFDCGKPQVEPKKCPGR
Sequence of Plasminogen (Homo sapiens) (P00747 581-810 limits assumed): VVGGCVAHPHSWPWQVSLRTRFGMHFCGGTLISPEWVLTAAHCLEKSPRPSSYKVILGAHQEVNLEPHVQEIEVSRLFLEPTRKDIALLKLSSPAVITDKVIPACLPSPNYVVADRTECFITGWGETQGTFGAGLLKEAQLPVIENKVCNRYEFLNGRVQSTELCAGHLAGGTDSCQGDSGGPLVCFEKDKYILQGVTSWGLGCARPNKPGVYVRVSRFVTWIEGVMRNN
Sequence of Tissue-type plasminogen activator (Homo sapiens) (P00750 36-562 limits assumed): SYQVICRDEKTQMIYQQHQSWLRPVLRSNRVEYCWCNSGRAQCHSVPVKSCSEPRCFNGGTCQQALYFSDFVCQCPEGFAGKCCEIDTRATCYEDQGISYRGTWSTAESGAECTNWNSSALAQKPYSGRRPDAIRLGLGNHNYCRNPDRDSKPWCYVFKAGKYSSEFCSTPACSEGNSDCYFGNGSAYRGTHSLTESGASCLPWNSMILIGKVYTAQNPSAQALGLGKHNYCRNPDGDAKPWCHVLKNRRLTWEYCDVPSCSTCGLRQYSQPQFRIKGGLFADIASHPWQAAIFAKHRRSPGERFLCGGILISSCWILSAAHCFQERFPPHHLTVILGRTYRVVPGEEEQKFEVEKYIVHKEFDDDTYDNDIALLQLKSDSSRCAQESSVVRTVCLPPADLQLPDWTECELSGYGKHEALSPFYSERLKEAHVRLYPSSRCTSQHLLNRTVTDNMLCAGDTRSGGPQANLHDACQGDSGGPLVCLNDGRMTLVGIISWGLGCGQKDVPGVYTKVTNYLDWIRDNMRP

Row | SMILES | CC50 at 72 h [1] | inhibition (Homo sapiens [2]) | inhibition [3] | IC50 [4] | IC50 [5] | inhibition [6] | inhibition [7] | IC50 [8] | inhibition [9] | inhibition (Homo sapiens [10]) | inhibition [11] | inhibition [12] | inhibition [13] | inhibition (Trypsin (Homo sapiens)) | IC50 [14] | inhibition (HEK293)
1 | CCNC(=O)[C@H](CCc1ccccc1)NC(=O)[C@@H](NC(=O)c1ccc(OCc2ccccc2)cc1)[C@@H](C)O | 5.1 µM | Active | Active | > 20 µM | 0.44 µM | Active | Active | > 20 µM | Active | Active | Active | Active | Active | Active | 2.6 µM | 98%
2 | COc1ccc2c(c1)CC(C(=O)N[C@H](C(=O)N[C@@H](CCc1ccccc1)C(=O)NCc1ccc(C)cc1)[C@@H](C)O)CC2 (stereo partly specified) | 2.3 µM | Active | Active | > 20 µM | 0.02 µM | Active | Active | > 20 µM | Active | Active | Active | Active | Active | Active | 0.095 µM | 89%
3 | COC[C@H](NC(=O)Cc1cccc(OCc2ccccc2)c1)C(=O)N[C@@H](CCc1ccccc1)C(=O)NCc1ccc(C)cc1 | 0.22 µM | Active | Active | > 20 µM | 0.074 µM | Active | Active | > 20 µM | Active | Active | Active | Active | Active | Active | 0.34 µM | 78%
4 | C[C@@H](O)[C@H](NC(=O)c1ccc(OCc2ccccc2)cc1)C(=O)N[C@@H](CCc1ccccc1)C(=O)NCc1ccccc1Cl | 0.29 µM | Active | Active | > 20 µM | 0.013 µM | Active | Active | > 20 µM | Active | Active | Active | Active | Active | Active | 0.029 µM | 87%
5 | C=CCNC(=O)[C@H](CCc1ccccc1)NC(=O)[C@@H](NC(=O)c1ccc(OCc2ccccc2)cc1)[C@@H](C)O | 2.8 µM | Active | Active | > 20 µM | 0.1 µM | Active | Active | > 20 µM | Active | Active | Active | Active | Active | Active | 0.88 µM | 99%
6 | Cc1ccc(CNC(=O)[C@H](CCc2ccccc2)NC(=O)[C@@H](NCc2ccc(OCc3ccccc3)cc2)[C@@H](C)O)cc1 | 14 µM | Active | Active | > 20 µM | 3.1 µM | Active | Active | > 20 µM | Active | Active | Active | Active | Active | Active | > 50 µM | 37%
7 | C[C@@H](O)[C@H](NC(=O)c1ccc(OCc2ccccc2)cc1)C(=O)N[C@@H](CCc1ccccc1)C(=O)N(C)Cc1ccccc1 | 6.6 µM | Active | Active | > 20 µM | 9.1 µM | Active | Active | > 20 µM | Active | Active | Active | Active | Active | Active | 4.4 µM | 86%
8 | Cc1ccc(CNC(=O)[C@H](CCc2ccccc2)NC(=O)[C@@H](NC(=O)c2ccc(OCc3ccccc3)cc2)[C@@H](C)O)cc1 | 0.38 µM | Active | Active | > 20 µM | 0.02 µM | Active | Active | > 20 µM | Active | Active | Active | Active | Active | Active | 0.12 µM | 81%
9 | Cc1ccc(CNC(=O)[C@H](CCc2ccccc2)NC(=O)[C@@H](NC(=O)C(=O)c2c[nH]c3ccccc23)[C@@H](C)O)cc1 | 0.136 µM | Active | Active | > 20 µM | 0.0073 µM | Active | Active | > 20 µM | Active | Active | Active | Active | Active | Active | 0.09 µM | 100%
10 | C[C@@H](O)[C@H](NC(=O)c1ccc(OCc2ccccc2)cc1)C(=O)N[C@@H](CCc1ccccc1)C(=O)NCc1cccc(Cl)c1 | > 25 µM | Active | Active | > 20 µM | 0.21 µM | Active | Active | > 20 µM | Active | Active | Active | Active | Active | Active | 15 µM | 44%
11 | C[C@@H](O)[C@H](NC(=O)c1ccc(OCc2ccccc2)cc1)C(=O)N[C@@H](CCc1ccccc1)C(=O)NCc1ccccc1 | 1.4 µM | Active | Active | > 20 µM | 0.068 µM | Active | Active | > 20 µM | Active | Active | Active | Active | Active | Active | 0.71 µM | 68%
